Experimental data as given in ChEMBL document CHEMBL4196176, “Structure-Based Design of MptpB Inhibitors That Reduce Multidrug-Resistant Mycobacterium tuberculosis Survival and Infection Burden in Vivo” (J Med Chem, 2018).
The source made the active and inactive calls. The rule behind the calls is not given here.

What was measured:
[1] = target: T1, Phosphotyrosine protein phosphatase (Mycobacterium tuberculosis, UniProt A0A045ISB3); experiment: Inhibition of Mycobacterium tuberculosis H37Rv His-tagged ptpB expressed in Escherichia coli BL21(DE3) using pNPP as substrate preincubated for 15 mins followed by substrate addition and measured after 15 mins
T1 sequence (A0A045ISB3 whole entry): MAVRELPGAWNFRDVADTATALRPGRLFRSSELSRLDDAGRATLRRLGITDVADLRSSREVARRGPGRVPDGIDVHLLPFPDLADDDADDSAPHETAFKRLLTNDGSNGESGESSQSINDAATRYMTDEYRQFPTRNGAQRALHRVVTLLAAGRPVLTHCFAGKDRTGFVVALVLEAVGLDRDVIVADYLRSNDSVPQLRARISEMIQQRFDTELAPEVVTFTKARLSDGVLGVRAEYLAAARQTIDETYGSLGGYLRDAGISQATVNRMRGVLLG

J774.A1 [2] = experiment: Cytotoxicity against mouse J774A.1 cells assessed as reduction in cell viability at 50 to 150 uM after 24 hrs by MTT assay; assay type: cell-based; conditions: j774.a1, 24 h
Method in brief: (§1)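 MTT viability assay in J774A.1 cells seeded at 6 × 10^3/well and adhered overnight. Inhibitor in DMSO or DMSO only added for 24 h. MTT (5 mg/mL in PBS) added for 4 h, formazan dissolved in DMSO with Sorensen's glycine buffer, absorbance read at 570 nm.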

[3] = target: Dual specificity protein phosphatase 3 (Homo sapiens, UniProt P51452); experiment: Inhibition of human VHR using pNPP as substrate preincubated for 15 mins followed by substrate addition and measured after 15 mins
Sequence of Dual specificity protein phosphatase 3 (P51452 whole entry, the tested form may be a part): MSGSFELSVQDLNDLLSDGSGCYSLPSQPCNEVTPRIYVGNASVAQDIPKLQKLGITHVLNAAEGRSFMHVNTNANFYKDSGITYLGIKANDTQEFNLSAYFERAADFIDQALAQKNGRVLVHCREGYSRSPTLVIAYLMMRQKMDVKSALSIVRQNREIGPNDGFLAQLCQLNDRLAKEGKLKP
Method in brief: (§2)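 His-tagged MptpA/MptpB expressed in E. coli BL21(DE3); VHR and hPTP1B purified as GST fusions with the tag cleaved. 0.5 μg protein in Tris/BisTris/acetate buffer (pH 7 MptpB, 6.5 MptpA, 6 hPTP1B, 5 VHR) with compound at 0–250 μM, 15 min at room temperature. pNPP added to 0.35 mM for 15 min, quenched with NaOH, read at 405 nm against a pNP curve. No-enzyme blanks.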

[4] = Inhibition of Mycobacterium tuberculosis H37Rv His-tagged ptpA expressed in Escherichia coli BL21(DE3) using pNPP as substrate preincubated for 15 mins followed by substrate addition and measured after 15 mins; method in brief: as §2
[5] = target: T2, Tyrosine-protein phosphatase non-receptor type 1 (Homo sapiens, UniProt P18031); experiment: Inhibition of human PTP1B using pNPP as substrate preincubated for 15 mins followed by substrate addition and measured after 15 mins
T2 sequence (P18031 whole entry): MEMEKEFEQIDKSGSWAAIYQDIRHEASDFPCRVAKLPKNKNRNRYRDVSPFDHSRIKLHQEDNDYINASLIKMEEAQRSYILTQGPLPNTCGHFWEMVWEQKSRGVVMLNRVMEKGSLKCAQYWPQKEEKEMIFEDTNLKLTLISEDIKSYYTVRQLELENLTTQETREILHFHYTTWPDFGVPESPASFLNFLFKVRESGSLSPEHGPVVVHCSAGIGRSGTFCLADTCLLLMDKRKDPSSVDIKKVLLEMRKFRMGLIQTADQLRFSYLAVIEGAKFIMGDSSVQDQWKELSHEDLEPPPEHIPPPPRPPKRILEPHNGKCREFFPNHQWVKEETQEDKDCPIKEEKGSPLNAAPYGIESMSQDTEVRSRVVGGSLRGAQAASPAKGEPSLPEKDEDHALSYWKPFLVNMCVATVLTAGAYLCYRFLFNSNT

[6] = Selectivity ratio of IC50 for human PTP1B to IC50 for Mycobacterium tuberculosis H37Rv His-tagged ptpB
[7] = test system: Mycobacterium tuberculosis; experiment: Antibacterial activity against Mycobacterium tuberculosis H37Rv infected in chronic TB infection induced Hartley Duncan guinea pig model assessed as log reduction in bacterial burden in spleen at 100 mg/kg/day, po administered at 24 hrs post infection measured after 4 weeks post infection; assay type: functional
Method in brief: (§3)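 Guinea pigs infected by aerosol with 63 CFU M. tuberculosis, 5 per group, and left untreated for 28 days; baseline lung and spleen burden taken at day 28. Compound (100 mg/kg) or vehicle then given orally daily for 4 weeks. Lung and spleen CFU compared with vehicle.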

Cavia porcellus [8] = experiment: Cmax in Dunkin Hartley guinea pig at 8 mg/kg, po after 0.25 hrs post dose; assay type: ADME, organism-based; design: dose 8 mg/kg, route oral; conditions: in vivo
[9] = test system: Mycobacterium tuberculosis; experiment: (§4) Antimycobacterial activity against Mycobacterium tuberculosis H37Rv infected in chronic TB infection induced Hartley Duncan guinea pig model assessed as reduction in necrotic lesions in lungs at 100 mg/kg/day, po administered at 24 hrs post infection measured after 56 days post infection by hematoxylin and eosin staining-based assay; assay type: functional, organism-based
Method in brief: (§5)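 Chronic aerosol model (63 CFU; oral 100 mg/kg daily for 4 weeks from day 28). Lungs and spleens inspected at 56 days post infection. Tissue fixed in formalin, paraffin-embedded, cut at about 5 μm and stained with hematoxylin and eosin; lesions and granulomas compared with vehicle.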

[10] = test system: Mycobacterium tuberculosis; experiment: as §4, with “spleen” for “lungs”; assay type: functional, organism-based; method in brief: as §5
[11] = target: T3, Phosphotyrosine protein phosphatase (Mycobacterium tuberculosis) (UniProt A0A045ISB3); experiment: Inhibition of Mycobacterium tuberculosis H37Rv ATCC 35837 ptpB infected in human THP1 cells assessed as reduction in intracellular bacterial burden at 20 to 100 uM after 72 hrs post infection relative to DMSO-treated control; assay type: cell-based
T3 sequence (whole entry): T1 sequence (A0A045ISB3 whole entry)
Method in brief: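 PMA-differentiated THP1 cells (1 × 10^6/well) in RPMI with 10% FBS. Inhibitor (0, 20 or 80 μM in DMSO) added, then infected with thawed M. tuberculosis at MOI 1:1 for 3 h and washed 4 times. Medium and inhibitor renewed at 24 h. Cells lysed in 0.05% SDS at 72 h; CFU plated in duplicate and counted after 3 weeks. Triplicate.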

[12] = Kinetic solubility of the compound after 90 mins; assay type: physicochemical; conditions: 1.5 h
[13] = test system: Mycobacterium tuberculosis; experiment: as §4, with “reduction of granulomatous infiltration” for “reduction”, “spleen” for “necrotic lesions in lungs”; assay type: functional, organism-based; method in brief: as §5
[14] = test system: Mycobacterium tuberculosis; experiment: Antibacterial activity against Mycobacterium tuberculosis H37Rv infected in chronic TB infection induced Hartley Duncan guinea pig model assessed as log reduction in bacterial burden in lungs at 100 mg/kg/day, po administered at 24 hrs post infection measured after 4 weeks post infection; assay type: functional; method in brief: as §3
[15] = Plasma concentration in Hartley Duncan guinea pig at 100 mg/kg, po measured at 2 hrs; assay type: ADME, organism-based, Cavia porcellus
Method in brief: (§6)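 Guinea pigs (n = 5) given 100 mg/kg orally once daily for 7 days. Plasma and lung drug levels measured at 2 h and at 24 h after the last dose, as peak and trough.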

[16] = test system: Mycobacterium tuberculosis; experiment: Antibacterial activity against Mycobacterium tuberculosis H37Rv infected in acute TB infection induced Hartley Duncan guinea pig model assessed as log reduction in bacterial burden in lungs at 100 mg/kg/day, po administered at 24 hrs post infection measured after 4 weeks post infection; assay type: functional
Method in brief: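 Guinea pigs infected by aerosol with 96 CFU M. tuberculosis H37Rv, 4 per group. Compound (100 mg/kg) or vehicle given orally daily for 4 weeks from 24 h post infection. Lung bacterial burden measured relative to vehicle.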

Cavia porcellus [17] = experiment: Oral bioavailability in Dunkin Hartley guinea pig at 8 mg/kg; assay type: ADME, organism-based; conditions: in vivo
Cavia porcellus [18] = experiment: Cmax in Dunkin Hartley guinea pig at 4 mg/kg, ip after 0.5 hrs post dose; assay type: ADME, organism-based; design: dose 4 mg/kg, route intraperitoneal; conditions: in vivo
Cavia porcellus [19] = experiment: Half life in Dunkin Hartley guinea pig at 4 mg/kg, ip; assay type: ADME, organism-based; conditions: in vivo
Cavia porcellus [20] = experiment: AUCinfinity in Dunkin Hartley guinea pig at 8 mg/kg, po; assay type: ADME, organism-based; design: dose 8 mg/kg, route oral, time infinity; conditions: in vivo
Cavia porcellus [21] = experiment: Half life in Dunkin Hartley guinea pig at 8 mg/kg, po; assay type: ADME, organism-based; conditions: in vivo
[22] = target: T3, Phosphotyrosine protein phosphatase (Mycobacterium tuberculosis); experiment: Inhibition of RFP expressing Mycobacterium tuberculosis H37Rv ATCC 35837 ptpB infected in mouse RAW264.7 cells assessed as prolongation association of PI3P to FYVE2X-FGFP on bacterial phagosome at 80 uM by live-cell imaging method; assay type: cell-based
Method in brief: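 RAW264.7 cells transfected with EGFP-2xFYVE plasmid using JetPEI. Next day infected with RFP-M. tuberculosis H37Rv at MOI 5:1, with compound at 80 μM added together with the bacteria. Imaged live immediately, every 30 s, to follow PI3P on phagosomes.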

Cavia porcellus [23] = experiment: Toxicity in Hartley Duncan guinea pig assessed as body weight increase at 50 to 100 mg/kg/day, po administered for 7 days; assay type: organism-based; conditions: in vivo, 168 h
Method in brief: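 Male Hartley guinea pigs (n = 5) given the compound orally once daily for 7 days at 50 or 100 mg kg–1, as a pre-infection tolerability study. Animals were monitored for adverse drug effects and body-weight change. Plasma and lung drug levels were taken at 2 and 24 h after the last dose.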

[24] = test system: Mycobacterium tuberculosis; experiment: as §4, with “of granulomatous infiltration” for “in necrotic lesions”; assay type: functional, organism-based; method in brief: as §5
[25] = Drug uptake in Hartley Duncan guinea pig lungs at 100 mg/kg, po measured at 2 hrs; assay type: ADME, organism-based, Cavia porcellus; conditions: lung, read-out: Drug uptake; method in brief: as §6
[26] = Permeability of the compound at 200 uM after 5 hrs by PAMPA assay; assay type: ADME; conditions: read-out: permeability
Cavia porcellus [27] = experiment: AUCinfinity in Dunkin Hartley guinea pig at 4 mg/kg, ip; assay type: ADME, organism-based; design: dose 4 mg/kg, route intraperitoneal, time infinity; conditions: in vivo
[28] = Plasma concentration in Hartley Duncan guinea pig at 100 mg/kg, po measured at 24 hrs; assay type: ADME, organism-based, Cavia porcellus; method in brief: as §6
J774.A1 [29] = experiment: Cytotoxicity against mouse J774A.1 cells assessed as reduction in cell viability at >100 uM after 24 hrs by MTT assay; assay type: cell-based; conditions: j774.a1, 24 h; method in brief: as §1

Work on `O=C(O)c1noc(-c2ccccc2)c1-c1cccc(O)c1` yielded an IC50 [1] of 85 µM.

With `O=C(O)c1noc(-c2ccccc2)c1-c1cccc(-c2cc(Cl)c(O)c([N+](=O)[O-])c2)c1` the Activity (J774.A1 [2]) was “Non-Toxic”, the IC50 [3] was 13 µM and the IC50 [4] was 30.2 µM. The IC50 [5] was 313 µM.

`COc1cccc(-c2c(C(=O)O)noc2-c2ccccc2)c1` showed an IC50 [1] of 38 µM.

For `O=C(O)c1noc(-c2ccccc2)c1-c1ccccc1`, the Ratio IC50 [6] was 5.9, the IC50 [1] was 17 µM and the IC50 [5] was 100 µM.

In the case of `Cc1onc(C(=O)O)c1-c1cccc(-c2cc(Cl)c(O)c(Cl)c2)c1`, the Activity [7] is reported as 1 deltalog10CFU, the Cmax (Cavia porcellus [8]) is reported as 111.099 µg/mL and the Activity [9] is reported as “Active”. For the same compound, the Activity [10] was “Active”, the inhibition [11] was less than 63% and the Kinetic_solubility [12] was 200 µM. For the same compound, the Activity [13] was “Active”, the Activity [14] was 1 deltalog10CFU and the concentration at 2 h [15] was 1.75 µg/mL. The Activity [16] was 0.9 deltalog10CFU, the F (Cavia porcellus [17]) was 156% and the Cmax (Cavia porcellus [18]) was 31.519 µg/mL. For the same compound, the t1/2 (Cavia porcellus [19]) was 1.4 h, the AUC (Cavia porcellus [20]) was 230.407 µg·h/mL and the t1/2 (Cavia porcellus [21]) was 5.1 h. The TIME [22] was less than 0.2 h, the Activity (Cavia porcellus [23]) was greater than 5% and the Activity [24] was “Active”. The concentration at 2 h [25] was 623 ng/g, the Papp at 5 h, 200 µM [26] was 78.1 nm/s and the AUC (Cavia porcellus [27]) was 71.854 µg·h/mL. It also gave a concentration at 24 h [28] of 0.035 µg/mL.

With `O=C(O)c1noc(-c2ccccc2)c1-c1cccc(-c2ccc(O)c(Cl)c2)c1` the Activity (J774.A1 [2]) was “Non-Toxic”, the IC50 [3] was 18.7 µM and the IC50 [1] was 0.9 µM. It also gave an Activity (J774.A1 [29]) greater than 23%, an IC50 [4] of 23.5 µM and an IC50 [5] of 213 µM.

In the case of `O=C(O)c1noc(-c2ccccc2)c1-c1cccc(-c2ccc(O)c(F)c2)c1`, the Activity (J774.A1 [2]) is reported as “Non-Toxic”, the IC50 [3] is reported as 40.2 µM and the IC50 [1] is reported as 1.5 µM. The IC50 [4] was 35.3 µM and the IC50 [5] was greater than 100 µM.
